Assay results pooled from the literature.
Compare with care: the assays were run in different laboratories.
KIT D816V: Mast/stem cell growth factor receptor Kit (KIT, Homo sapiens, UniProt P10721, D816V)
KIT D816H: Mast/stem cell growth factor receptor Kit (KIT, Homo sapiens, UniProt P10721, D816H)
KIT autoinhibited: Mast/stem cell growth factor receptor Kit, autoinhibited (KIT, Homo sapiens, UniProt P10721)
KIT V559D: Mast/stem cell growth factor receptor Kit (KIT, Homo sapiens, UniProt P10721, V559D)
KIT V654A: Mast/stem cell growth factor receptor Kit (KIT, Homo sapiens, UniProt P10721, V654A)
KIT: Mast/stem cell growth factor receptor Kit (KIT, Homo sapiens, UniProt P10721)
KIT A829P: Mast/stem cell growth factor receptor Kit (KIT, Homo sapiens, UniProt P10721, A829P)

| SMILES | target | assay | setting | measurement | result |
| --- | --- | --- | --- | --- | --- |
| Cc1cc(NC(=O)c2cccc3cc(-c4cccc5[nH]nc(N)c45)ccc23)ccc1F | KIT D816V | enzyme activity, inhibitor | 0.1 µM | activity vs control | 107% |
| CCS(=O)(=O)c1cc2cc(C[C@](O)(CC(C)(C)c3ccc(F)cc3C(N)=O)C(F)(F)F)[nH]c2cn1 | KIT D816H | cell-free assay, competition with immobilised ligand | 1 µM | remaining binding | 98% |
| CN(CCCC(F)(F)F)c1nccc(-c2cnn3ncccc23)n1 | Mast/stem cell growth factor receptor Kit (KIT, Homo sapiens, UniProt P10721, L576P) | binding | 1 µM | remaining binding | 93% |
| CCc1ccccc1C(=O)Nc1n[nH]c2c(C)c(F)c(C3C(C#N)=C(C)N(C)C(C)=C3C#N)cc12 | KIT D816V | cell-free assay, competition with immobilised ligand | 1 µM | remaining binding | 55% |
| CN(C)c1nccc(-c2cnc3ncccn23)n1 | KIT D816V | binding | 1 µM | remaining binding | 100% |
| C[C@@H]1CN(c2cc(-c3n[nH]c4ccc(OC5(C)CC5)cc34)ncn2)C[C@H](C)O1 | KIT autoinhibited | cell-free assay, competition with immobilised ligand | 0.1 µM | remaining binding | 70% |
| CN(C)c1ncc(F)c(-c2cnn3ncccc23)n1 | KIT V559D | binding | 1 µM | remaining binding | 91% |
| Cc1cnc(NC2CCOCC2)nc1-n1cnc(C(=O)NC(CN)c2cc(F)cc(Cl)c2)c1 (stereo not drawn) | KIT D816H | enzyme activity, inhibitor, radiometric | 1 µM | remaining activity | 96% |
| C[C@@H]1CCN(c2nccc(-c3cnn4ncccc34)n2)C1 | KIT V559D | binding | 1 µM | remaining binding | 100% |
| Cc1ccc(C(=O)NCc2ccsc2)cc1C#Cc1cn(C(C)C)c2ncnc(N)c12 | KIT V654A | enzyme activity, inhibitor | 1 µM | activity vs control | 3% |
| CNC(=O)c1cc(Oc2ccc(NC(=O)Nc3ccc(Cl)c(C(F)(F)F)c3)cc2)ccn1 | KIT | cell-free assay | 0.5 µM | remaining signal | 53.3% |
| Nc1ncnc2occ(-c3ccc(NC(=O)Nc4cc(C(F)(F)F)ccc4F)cc3)c12 | KIT A829P | cell-free assay, inhibitor | 20 µM | remaining signal | 3.7% |
| Nc1nc(Nc2ccc(S(N)(=O)=O)cc2)nn1C(=O)c1c(F)cccc1F | KIT | cell-free assay | 0.5 µM | remaining signal | 81.7% |
| COc1cc(-c2cc(-c3ccc(N4CCNCC4)cc3)cnc2N)cc(OC)c1OC | KIT D816V | enzyme activity, inhibitor | 1 µM | inhibition | 8% |
| Cc1c[nH]c2nccc(Oc3c(F)cc(Nc4cc(Cl)nc(N)n4)cc3F)c12 | KIT autoinhibited | cell-free assay, competition with immobilised ligand | 0.1 µM | remaining binding | 77% |
| Oc1cccc(-c2nc(N3CCOCC3)c3oc4ncccc4c3n2)c1 | KIT | cell-free assay | 0.5 µM | remaining signal | 88.9% |
| CCCOc1ccc(OC)c(F)c1C(=O)c1ccc(C(=O)N[C@@H]2CNC[C@H]2NC(=O)c2ccc3[nH]ncc3c2)cc1 | KIT V654A | enzyme activity, inhibitor | 10 µM | remaining activity | 68% |
| C[C@@H]1CN(c2cc(-c3nn(C)c4ccc(OC5(C)CC5)cc34)ncn2)C[C@H](C)O1 | KIT autoinhibited | cell-free assay, competition with immobilised ligand | 1 µM | remaining binding | 97% |
| CC/C(=N\NC(=O)NCc1cccc(O)c1)c1ccc(O)c(C)c1O | Mast/stem cell growth factor receptor Kit (KIT, Homo sapiens, UniProt P10721, V560G) | enzyme activity, inhibitor | 0.1 µM | inhibition | 0.1% |
| Cn1nc(C(=O)NCc2ccc(C(=O)O)cc2)cc1-c1ccc2[nH]ccc2c1 | KIT A829P | cell-free assay, competition with immobilised ligand | 0.1 µM | remaining binding | 72% |
| N[C@@H]1CCN(c2nccc(-c3cnn4ncccc34)n2)C1 | Mast/stem cell growth factor receptor Kit (KIT, Homo sapiens, UniProt P10721, V559D/V654A) | binding | 1 µM | remaining binding | 100% |
